The term IC50 denotes the concentration that gives 50% inhibition. A higher IC50 goes with weaker potency in that assay. Broadly, the inhibition is the percentage by which the read-out fell short of the control.

Experimental findings from ChEMBL document CHEMBL3259608, “Synthesis of a terphenyl substituted 4-aza-2,3-didehydropodophyllotoxin analogues as inhibitors of tubulin polymerization and apoptosis inducers” (Bioorg Med Chem, 2014) are described below.

For experiment [1], the system named is A549. Kind of experiment: Anticancer activity against human A549 cells after 48 hrs by MTT assay. The settings on record: A549, 48 h. It is filed as functional, cell-based. Put shortly:
(§1)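 MTT assay: 1×10⁴ cells/well seeded in DMEM with 10% FBS, 24 h at 37°C in CO₂ before dosing. Compounds diluted in medium, vehicle control included, 48 h exposure. MTT (5 mg/mL stock) added for 4 h, formazan dissolved in DMSO, absorbance read at 540 nm. IC50 averaged from three individual experiments.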
On the technique in general: Tetrazolium dyes change colour on reduction, which living cells bring about.

The next experiment concerns HT-29. Put plainly: Anticancer activity against human HT-29 cells after 48 hrs by MTT assay. It is filed as functional, cell-based. The following applies: HT-29, 48 h. Put shortly:
as §1

The subject of a further experiment is ACHN. Put plainly: Anticancer activity against human ACHN cells after 48 hrs by MTT assay. The experiment is classed as functional, cell-based. The gist of the method:
as §1

In the next experiment the test system is DU-145. Kind of experiment: Anticancer activity against human DU145 cells after 48 hrs by MTT assay. It is filed as functional, cell-based. The settings on record: DU-145, 48 h. Put shortly: as §1
The test system of another experiment is HeLa. Put plainly: Anticancer activity against human HeLa cells after 48 hrs by MTT assay. It is filed as functional, cell-based. The gist of the method:
as §1

The subject of experiment [2] is A549. Put plainly: Cell cycle arrest in human A549 cells assessed as accumulation at sub-G1 phase at 0.5 uM after 48 hrs by propidium iodide staining-based flow cytometric analysis (reference value: 6.47%). It is filed as functional. On the technique in general: Flow cytometry measures light scatter and fluorescence of single cells or particles in a stream.
Experiment [3] deals with A549. Kind of experiment: Cell cycle arrest in human A549 cells assessed as accumulation at sub-G1 phase at 1 uM after 48 hrs by propidium iodide staining-based flow cytometric analysis (reference value: 6.47%). The experiment is classed as functional.
Experiment [4] deals with A549. Put plainly: Cell cycle arrest in human A549 cells assessed as accumulation at G0/G1 phase at 0.5 uM after 48 hrs by propidium iodide staining-based flow cytometric analysis (reference value: 78.23%). It is filed as functional.
Experiment [5] has as its system A549. Kind of experiment: Cell cycle arrest in human A549 cells assessed as accumulation at G0/G1 phase at 1 uM after 48 hrs by propidium iodide staining-based flow cytometric analysis (reference value: 78.23%). It is filed as functional.
Experiment [6] deals with A549. Kind of experiment: Cell cycle arrest in human A549 cells assessed as accumulation at S phase at 0.5 uM after 48 hrs by propidium iodide staining-based flow cytometric analysis (reference value: 3.57%). The experiment is classed as functional.
In experiment [7] the test system is A549. Kind of experiment: Cell cycle arrest in human A549 cells assessed as accumulation at S phase at 1 uM after 48 hrs by propidium iodide staining-based flow cytometric analysis (reference value: 3.57%). It is filed as functional.
In experiment [8] the test system is A549. Kind of experiment: Cell cycle arrest in human A549 cells assessed as accumulation at G2/M phase at 0.5 uM after 48 hrs by propidium iodide staining-based flow cytometric analysis (reference value: 11.73%). It is filed as functional.
Experiment [9] concerns A549. Put plainly: Cell cycle arrest in human A549 cells assessed as accumulation at G2/M phase at 1 uM after 48 hrs by propidium iodide staining-based flow cytometric analysis (reference value: 11.73%). The experiment is classed as functional.
In experiment [10] the target is T1, Tubulin (Homo sapiens) (UniProt P68371+Q9H4B7+P0DPH7+P68366+Q13509+Q71U36+P04350+Q3ZCM7+P07437+P68363+Q9BQE3+Q6PEY2+Q13885+Q9BVA1+Q9BUF5). Put plainly: Inhibition of tubulin (unknown origin) polymerization at 3 uM measured for 1 hr by fluorescence assay relative to control. It is filed as protein-complex assay. The gist of the method:
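Tubulin polymerization kit, fluorescence-reporter based. Reaction in PEM buffer with GTP, with or without compound at 3 µM final. Reporter incorporation followed as fluorescence increase (excitation 360 nm, emission 420 nm) for 1 h at 37°C. Mean of two experiments, each in triplicate.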

The next experiment concerns the target Tubulin. Put plainly: Inhibition of tubulin (unknown origin) polymerization measured for 1 hr by fluorescence assay. The experiment is classed as protein-complex assay, Homo sapiens.
Experiment [11] addresses T1, Tubulin (Homo sapiens). Kind of experiment: Inhibition of alpha-tubulin polymerization in human A549 cells at 1 uM after 48 hrs by immunohistochemical analysis. The experiment is classed as cell-based. The gist of the method:
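A549 cells on coverslips treated 48 h at 1 µM. Fixed in 4% paraformaldehyde for 20 min, permeabilised with 0.2% Triton X-100 for 5 min, then methanol overnight. Blocked in 1% BSA, anti-α-tubulin (1:1000) 2 h at room temperature, FITC anti-mouse secondary 1 h. Microtubule network integrity examined by fluorescence microscopy.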

The test system of experiment [12] is A549. Kind of experiment: Induction of apoptosis in human A549 cells assessed as nuclear condensation at 1 uM after 48 hrs by Hoechst staining-based fluorescence microscopic analysis. It is filed as functional, cell-based. The gist of the method: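 10,000 A549 cells on coverslips, 24 h, then fresh medium with compound at 1 µM for 48 h. Vehicle control 0.001% DMSO. Hoechst 33258 added with 4% paraformaldehyde for 30 min at 37°C. Random fields imaged by fluorescence microscopy and scored qualitatively for chromatin condensation and nuclear fragmentation.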

The subject of experiment [13] is A549. Put plainly: Induction of apoptosis in human A549 cells assessed as caspase-3 activation at 1 to 2 uM after 48 hrs by ELISA relative to control. It is filed as functional. Put shortly:
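Colorimetric caspase-3 kit used. A549 cells treated 48 h at 1 and 2 µM, pelleted, washed in PBS, lysed 15 min, spun 15 min. Supernatant assayed by ELISA-based readout, fold change versus untreated control. Mean of two experiments, each in triplicate.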
For orientation: In an ELISA, binding on a coated surface is turned into a signal by an enzyme label.

Experiment [14] has as its system A549. Put plainly: Induction of apoptosis in human A549 cells assessed as DNA fragmentation at 1 uM after 48 hrs by agarose gel electrophoresis. The experiment is classed as functional, cell-based. Put shortly: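 After 24 h settling, 1×10⁶ A549 cells/well treated 48 h at 1 µM. Pellet washed in PBS and lysed. Supernatant given SDS and RNase A for 2 h at 56°C, then proteinase K for 2 h at 37°C. DNA precipitated with ammonium acetate and cold ethanol at -80°C, washed in 80% ethanol, dissolved in TE. Laddering on 2% agarose gel.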

Active and inactive are the calls of the source. The calls are words filed in the database; no cut-off is given here.

Turning to `O=C1OCC2=C1C(c1ccc(-c3ccc(-c4ccc(OC(F)(F)F)cc4)cc3)cc1)c1c(ccc3cn[nH]c13)N2` (stereo unspecified), the IC50 in the experiment on A549 [1] stood at 0.87 µM; with HT-29, 1 µM; with ACHN, 0.95 µM; with DU-145, 0.98 µM; in the experiment with HeLa, 1.24 µM; at Tubulin, 2.95 µM. For the same molecule, the Activity in the experiment on A549 [2] is on record as 1.08%; with A549 [3] it was 1.01%; in the experiment with A549 [4] it was 64.52%; in the experiment with A549 [5], 38.41%; in the experiment with A549 [6], 2.39%; in the experiment on A549 [7], 2.35%. The results for the Activity with A549 [8] and in the experiment with A549 [9] were 32.01% and 58.23%, respectively. At Tubulin (Homo sapiens) [10], this molecule gave an inhibition of 60.1%. Further, the inhibition result at Tubulin (Homo sapiens) [11] is “Active”. The outcome with A549 [12] and in the experiment with A549 [14] was Active. In addition, in the experiment on A549 [13], the “fold change (FC)” value is 3.

Take `O=C1OCC2=C1C(c1ccc(-c3ccc(-c4cc(F)cc(F)c4)cc3)cc1)c1c(ccc3cn[nH]c13)N2` (stereo unspecified): the IC50 was 0.91 µM in the experiment on A549 [1]; 1.02 µM in the experiment with HT-29; 0.95 µM with ACHN; 1.28 µM in the experiment with DU-145; 1.23 µM in the experiment on HeLa; 2.74 µM at Tubulin. The Activity came out at 1.27% with A549 [2]; 1.22% with A549 [3]; 69.78% with A549 [4]; 41.23% in the experiment with A549 [5]; 4.39% in the experiment on A549 [6]; 5.21% in the experiment with A549 [7]. Further, the Activity with A549 [8] was determined as 24.56%; in the experiment with A549 [9], 52.34%. This molecule also showed an inhibition against Tubulin (Homo sapiens) [10] of 51.3%. Also, the inhibition result on Tubulin (Homo sapiens) [11] is “Active”. The result in the experiment with A549 [12] and in the experiment with A549 [14] was Active. For the same molecule, the “fold change (FC)” value with A549 [13] was determined as 3.

On to `COc1cc([C@@H]2c3cc4c(cc3[C@@H](O[C@@H]3O[C@@H]5CO[C@@H](C)O[C@H]5[C@H](O)[C@H]3O)[C@H]3COC(=O)[C@H]23)OCO4)cc(OC)c1O` [ETOPOSIDE], for which the IC50 was determined as 2.45 µM with A549 [1]; 1.47 µM in the experiment with HT-29; 2.04 µM with ACHN; 3.17 µM in the experiment on DU-145; 2.75 µM with HeLa. Moreover, the Activity worked out at 4.93% in the experiment with A549 [2]; 4.01% in the experiment with A549 [3]; 70.74% in the experiment on A549 [4]; 46.09% with A549 [5]; 4.24% with A549 [6]; 3.76% in the experiment with A549 [7]. Further, the values for the Activity in the experiment with A549 [8] and in the experiment with A549 [9] were 20.09% and 46.14%, respectively.

As to `COc1cc([C@@H]2c3cc4c(cc3[C@H](O)[C@H]3COC(=O)[C@H]23)OCO4)cc(OC)c1OC` [PODOFILOX], the IC50 with A549 [1] stood at 3.09 µM; in the experiment on HT-29, 2.29 µM; in the experiment on ACHN, 1.93 µM; in the experiment on DU-145, 3.21 µM. On Tubulin (Homo sapiens) [10], this molecule displayed an inhibition of 52%.

Take `O=C1OCC2=C1C(c1ccc(-c3ccc(-c4ccc(C(F)(F)F)cc4)cc3)cc1)c1cc3[nH]ccc3cc1N2` (stereo unspecified): the IC50 with A549 [1] came out at 10 µM; in the experiment with HT-29 it was 7.41 µM; with ACHN, 7.58 µM; in the experiment with DU-145 it was 12.6 µM; in the experiment on HeLa, 16.6 µM.

For the molecule `O=C1OCC2=C1C(c1ccc(-c3ccc(-c4ccc(OC(F)(F)F)cc4)cc3)cc1)c1c(-c3ccccc3)n[nH]c1N2` (stereo unspecified), the IC50 in the experiment with A549 [1] was 0.98 µM; in the experiment with HT-29, 1.77 µM; in the experiment on ACHN, 4.07 µM; in the experiment with DU-145, 1.12 µM; with HeLa it was 2.23 µM.

`O=C1OCC2=C1C(c1ccc(-c3ccc(-c4ccc(OC(F)(F)F)cc4)cc3)cc1)c1cc3[nH]ccc3cc1N2` (stereo unspecified): the IC50 stood at 5.12 µM in the experiment on A549 [1]; 9.33 µM with HT-29; 5.37 µM in the experiment with ACHN; 6.02 µM with DU-145; 7.41 µM in the experiment on HeLa.
